From ChEMBL document CHEMBL1125049, “Aporphines as antagonists of dopamine D-1 receptors” (J Med Chem, 1990)
Activity calls are given as the source filed them. The rule behind the calls is not given here.

How the values were obtained:
[1] = target: D(1A) dopamine receptor (Rattus norvegicus, UniProt P18901)
[2] = target: D(2) dopamine receptor (Rattus norvegicus, UniProt P61169); test: In vitro binding affinity towards rat Dopamine receptor D2 by [3H]spiperone displacement.
[3] = species: Rattus norvegicus; type: functional
[4] = species: Rattus norvegicus; type: functional; remark: listed apart in the source
[5] = species: Rattus norvegicus; test: Ability to block adenylate cyclase stimulation caused by 10 uM dopamine in rat retinal tissue in vitro at a concentration of 100 uM; type: functional
[6] = species: Rattus norvegicus; test: Ability to stimulate adenylate cyclase in rat retinal tissue over basal levels; NS=no significant stimulation; type: functional
Summary of the method: (§1)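 Agonist mode: adenylate cyclase stimulation measured in rat retinal tissue in vitro, with (R)-apomorphine as positive control for D-1 agonist activity; assay run by a previously published adenylate cyclase procedure.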

[7] = Activity was determined against Adenylate cyclase
[8] = species: Rattus norvegicus; test: Ability to stimulate adenylate cyclase in rat retinal tissue over basal levels; type: functional
Summary of the method: as §1

Chain of D(2) dopamine receptor (P61169 whole entry): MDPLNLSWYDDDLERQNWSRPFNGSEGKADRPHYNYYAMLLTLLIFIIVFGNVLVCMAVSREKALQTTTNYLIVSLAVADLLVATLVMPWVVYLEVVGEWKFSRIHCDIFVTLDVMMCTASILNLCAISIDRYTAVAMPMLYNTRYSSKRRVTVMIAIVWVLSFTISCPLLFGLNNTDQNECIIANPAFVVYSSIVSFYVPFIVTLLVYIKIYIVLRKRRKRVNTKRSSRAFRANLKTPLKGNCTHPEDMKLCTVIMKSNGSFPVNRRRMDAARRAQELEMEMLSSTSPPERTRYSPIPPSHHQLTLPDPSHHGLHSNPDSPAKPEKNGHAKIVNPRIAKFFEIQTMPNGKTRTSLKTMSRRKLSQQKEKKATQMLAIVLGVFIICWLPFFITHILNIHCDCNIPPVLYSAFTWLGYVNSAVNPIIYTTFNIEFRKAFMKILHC
Chain of D(1A) dopamine receptor (P18901 whole entry): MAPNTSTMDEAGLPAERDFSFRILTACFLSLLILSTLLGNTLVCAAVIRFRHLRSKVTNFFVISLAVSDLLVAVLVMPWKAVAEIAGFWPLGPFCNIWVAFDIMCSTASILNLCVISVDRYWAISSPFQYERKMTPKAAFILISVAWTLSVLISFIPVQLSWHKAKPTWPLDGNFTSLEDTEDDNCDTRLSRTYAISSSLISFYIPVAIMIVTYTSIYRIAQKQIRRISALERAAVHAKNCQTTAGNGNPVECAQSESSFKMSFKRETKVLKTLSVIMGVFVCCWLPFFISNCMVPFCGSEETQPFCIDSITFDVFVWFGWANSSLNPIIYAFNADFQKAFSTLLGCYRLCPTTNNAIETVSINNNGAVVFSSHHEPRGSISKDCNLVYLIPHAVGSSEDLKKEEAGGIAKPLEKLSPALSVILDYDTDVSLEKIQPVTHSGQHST

SMILES | IC50 [1] [µM] | IC50 [2] [µM] | Inhibition [3] [%] | Inhibition [4] [%] | Inhibition [5] [%] | Stimulation [6] | inhibition [6] | IC50 [7] [µM] | Stimulation [8] [%]
CN1CCc2cccc3c2[C@H]1Cc1c(Br)cc(Br)c(O)c1-3 | > 1 | > 1 | 8.5 | 45.9 | – | – | – | – | –
CN1CCc2cccc3c2[C@@H]1Cc1c(Br)ccc(O)c1-3 | 8.61 | > 10 | 11.9 | 79.4 | – | – | – | – | –
CCCN1CCC[C@@H]2Cc3nc(N)ncc3C[C@H]21 [QUINELORANE] | > 10 | 0.151 | – | – | 6.8 | inactive | – | – | –
CN1CCc2cccc3c2[C@@H]1Cc1cc(Br)cc(O)c1-3 | > 1 | > 1 | 16.8 | 3.2 | – | – | – | – | –
CN1CCc2cccc3c2[C@H]1Cc1ccc(Br)c(O)c1-3 | 0.171 | 0.664 | 24.4 | 87.8 | – | – | inactive | – | –
CN1CCc2cccc3c2[C@H]1Cc1cc(Br)cc(O)c1-3 | 0.818 | 2.58 | 5.3 | 73.4 | – | – | inactive | – | –
CN1CCc2cccc3c2[C@@H]1Cc1cccc(O)c1-3 | 5.06 | 2.24 | 0.8 | 38 | – | inactive | – | – | –
CN1CCc2cccc3c2[C@H]1Cc1c([N+](=O)[O-])ccc(O)c1-3 | – | – | 7.2 | 33.5 | – | – | – | – | –
COc1cccc2c1-c1cccc3c1[C@@H](C2)N(C)CC3 | 3.28 | 2.16 | 7.7 | 31.7 | – | – | – | – | –
CN1CCc2cccc3c2[C@@H]1Cc1ccc(Br)c(O)c1-3 | 3.34 | 2.93 | 9.8 | 54.2 | – | – | – | – | –
CN1CCc2cccc3c2[C@H]1Cc1cccc(O)c1-3 | 0.107 | 0.058 | 31.2 | 87.8 | – | inactive | – | – | –
CN1CCc2cccc3c2[C@H]1Cc1ccc(Cl)c(O)c1-3 | 0.637 | 0.803 | 19.7 | 82 | – | – | – | – | –
COc1ccc2c(c1O)-c1c3c(cc4c1[C@H](C2)N(C)CC4)OCO3 [(S)-BULBOCAPNINE] | 0.739 | 14 | 24.4 | 85.1 | – | – | – | – | –
CN1CCc2cccc3c2[C@H]1Cc1c(Br)ccc(O)c1-3 | 0.181 | 0.449 | 13.1 | 83.3 | – | inactive | – | – | –
CN1CCc2cc(Cl)c(O)cc2[C@@H](c2ccccc2)C1 [SCH-23390] | – | – | 86 | 89.7 | – | – | – | 0.003 | –
CN1CCc2cccc3c2[C@H]1Cc1ccc(O)c(O)c1-3 [APOMORPHINE] | – | – | – | – | – | – | – | – | 91.5
CN1CCc2cccc3c2[C@@H]1Cc1ccc(O)c(O)c1-3 [(S)APOMORPHINE] | – | – | – | 42.3 | – | – | – | – | –
COc1ccc2c(c1O)-c1cccc3c1[C@@H](C2)N(C)CC3 [APOCIDEINE] | 13.3 | 2.08 | – | 5.7 | – | inactive | – | – | –
CN1CCc2cccc3c2[C@H]1Cc1c(Cl)ccc(O)c1-3 | 0.561 | 0.5 | 12.6 | 71.6 | – | – | – | – | –
COc1cccc2c1-c1cccc3c1[C@H](C2)N(C)CC3 | 12.1 | 0.829 | 0.7 | 0 | – | – | – | – | –
